TRPC4 block: TRPC4 (mouse) channel inhibition; B-score at 10 µM; HEK293 TRPC4beta/mu-opioid, DAMGO-evoked Fluo4 calcium flux; stronger effect = lower value; 300,000 compounds, 0.39% hits;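 active = B-score over 3 SD under the library average, no early fluorescence shift, positive overall ratio signal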
Target sequence (Q9QUQ5 whole entry, looked up): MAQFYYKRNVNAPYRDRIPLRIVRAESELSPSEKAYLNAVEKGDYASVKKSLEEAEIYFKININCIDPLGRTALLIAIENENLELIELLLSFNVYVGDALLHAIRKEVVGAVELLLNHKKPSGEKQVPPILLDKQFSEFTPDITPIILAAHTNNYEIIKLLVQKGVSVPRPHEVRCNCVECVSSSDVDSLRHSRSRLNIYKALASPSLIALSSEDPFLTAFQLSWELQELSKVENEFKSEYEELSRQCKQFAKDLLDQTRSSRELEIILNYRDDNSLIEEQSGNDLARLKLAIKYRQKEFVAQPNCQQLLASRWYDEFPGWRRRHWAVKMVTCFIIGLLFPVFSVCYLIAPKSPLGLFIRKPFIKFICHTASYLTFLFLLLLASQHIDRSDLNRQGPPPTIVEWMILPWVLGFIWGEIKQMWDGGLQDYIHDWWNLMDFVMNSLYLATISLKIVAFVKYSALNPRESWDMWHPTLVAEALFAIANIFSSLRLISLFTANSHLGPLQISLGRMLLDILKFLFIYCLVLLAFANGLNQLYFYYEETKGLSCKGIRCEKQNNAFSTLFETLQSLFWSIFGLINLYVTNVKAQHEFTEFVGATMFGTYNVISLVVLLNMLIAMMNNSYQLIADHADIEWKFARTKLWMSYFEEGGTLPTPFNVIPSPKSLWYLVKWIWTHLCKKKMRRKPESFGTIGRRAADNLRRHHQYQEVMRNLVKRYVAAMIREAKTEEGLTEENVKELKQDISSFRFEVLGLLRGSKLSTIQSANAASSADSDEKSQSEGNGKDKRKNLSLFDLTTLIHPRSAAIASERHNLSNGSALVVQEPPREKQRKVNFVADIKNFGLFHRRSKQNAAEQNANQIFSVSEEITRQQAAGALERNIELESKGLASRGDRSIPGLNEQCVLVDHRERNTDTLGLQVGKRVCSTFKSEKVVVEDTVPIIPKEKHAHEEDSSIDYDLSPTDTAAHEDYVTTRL
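material = TRPC4beta/mu-opioid receptor HEK293 cell line | probe or stimulus = sequential submaximal and maximal DAMGO stimulation | compound dosing = one concentration per compound | measured by = Fluo4 Ca2+ flux fluorescence | evaluation = integrated fluorescence ratio relative to baseline, converted to per-well B score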
TRPC4 agonist: opens the mouse TRPC4 cation channel; Q9QUQ5; B-score at 10 µM; 310,000 compounds, 0.49% hits; HEK293 TRPC4beta/mu-opioid, Fluo4 calcium fluorescence; stronger effect = higher value;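 active = B-score above 5 SD of library B-scores, and initial fluorescence ratio not above library mean plus 5 SD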;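 also: positive B-score marks a calcium rise read as TRPC4 activation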
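Assay system: HEK293 cells stably co-expressing mouse TRPC4beta and mu-opioid receptor / Timing: Fluo4 dye loading 45 min at room temperature, 110 s recording / Signal: Fluo4 calcium-sensitive dye fluorescence, kinetic, 1 Hz baseline / Read-out: integrated baseline-normalised fluorescence ratio, converted to per-well B score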
TRPC6 act: activates the mouse TRPC6 cation channel; Q61143; HEK293-TRPC6 membrane potential dye fluorescence; stronger effect = higher value; B-score at 10 µM; 310,000 compounds, 0.13% hits; AID 2550;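 active = B-score of the integrated fluorescence ratio above library mean plus 3 SD, and starting fluorescence ratio within library mean plus 5 SD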;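 also: higher score means more depolarization so channel activation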
TRPC4 PAM: allosterically enhances the mouse TRPC4 cation channel. Q9QUQ5. HEK293 TRPC4beta/mu-opioid, DAMGO EC20, Fluo-4 Ca2+ flux; stronger effect = higher value. B-score at 10 µM. 310,000 compounds, 0.42% hits. AID 2227;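 active = B-score of calcium response area above 5 SD of library B-scores, with initial fluorescence ratio within 5 SD of library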;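 also: B-score of integrated fluorescence ratio over time as area under calcium response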
TRPC6 inh: mouse TRPC6 channel inhibition. Q61143. HEK293-TRPC6, membrane potential dye, ACh-evoked depolarization; stronger effect = lower value. B-score at 10 µM. 310,000 compounds, 1.1% hits;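 active = B-score under library mean minus 3 SD, initial fluorescence not abnormally high, positive integrated signal ratio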;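 also: B-score derived from integrated fluorescence ratio over the kinetic read; more negative B-score means stronger inhibition of depolarization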
TRPC4 spec 2: second check of whether TRPC6 inhibitors also affect mouse TRPC4; HEK293 TRPC4/MOR, membrane potential dye fluorescence; channel activated by saturating DAMGO dose; shares compounds with TRPC6 inh; inhibition, % at 10 µM; 920 compounds, 42% hits;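 active = compounds whose fluorescence signal differed from control wells by over 3 SD, either direction, in both duplicate plates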
TRPC4 spec: mouse TRPC4 off-target activity of TRPC6 inhibitors. shares compounds with TRPC6 inh. activity change, negative = inhibition, % at 10 µM. 920 compounds, 61% hits. AID 2777. HEK293 TRPC4/mu-opioid, membrane potential fluorescence;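 active = rise or fall in signal beyond 3 SD of buffer-only wells in both replicate plates, either sign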;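 also: integrated kinetic ratio of fluorescence range over baseline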
HEK293 MPD ctr 2-1: parental HEK293 nonspecific activity of TRPC6 inhibitors, second screen. signal change vs control, % at 10 µM. 920 compounds, 31% hits. parental HEK293 membrane potential dye fluorescence; maximal acetylcholine challenge after compound addition. shares compounds with TRPC6 inh;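 active = membrane potential signal moving either way by over 3 SD of the maximum-effect control, in both duplicate plates, meaning non-specific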
HEK293 MPD ctr-1: parental HEK293 nonspecific activity of TRPC6 inhibitors; shares compounds with TRPC6 inh; parental HEK293 membrane potential dye fluorescence; membrane potential signal change, % at 10 µM; 920 compounds, 60% hits;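 active = membrane potential signal shifting up or down by more than 3 SD of buffer-only wells, on both duplicate plates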
HEK293 MPD ctr-2: counter-screen for TRPC6 modulators: effect in parental HEK293 cells; membrane potential signal change, % at 10 µM; shares compounds with TRPC6 inh; 2,400 compounds, 51% hits; membrane potential dye fluorescence; AID 488924;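 active = membrane potential signal moves up or down beyond 5 SD from buffer-only wells, on both duplicate plates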
HEK293 MPD ctr 2-2: second check of TRPC6 modulator effects in parental HEK293 cells; shares compounds with TRPC6 inh; inhibition, % at 10 µM; AID 488926; 2,400 compounds, 14% hits; membrane potential dye fluorescence; after compound, maximal acetylcholine stimulation;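 active = membrane potential signal drops by more than 5 SD from the mean control signal, in both duplicate plates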;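 also: plate controls were acetylcholine ECmax control wells for no effect and buffer only wells for full effect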
TRPC4/MOR mod: tests whether TRPC6 modulators also affect mouse TRPC4 | shares compounds with TRPC6 inh | HEK293 TRPC4/mu-opioid, membrane potential fluorescence | percent change from control (negative = decrease, positive = increase), % at 10 µM | 2,400 compounds, 69% hits;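 active = membrane potential signal moved up or down beyond 5 SD of buffer control wells, in both duplicate plates, actives on both sides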;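 also: plate controls were assay buffer wells for no effect and DAMGO maximal-effect wells for full effect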
TRPC4 ctr inh 2: second selectivity test of TRPC6 modulators against mouse TRPC4; shares compounds with TRPC6 inh; HEK293 TRPC4/mu-opioid, membrane potential dye fluorescence; stimulated with maximal-effect DAMGO; inhibition, % at 10 µM; 2,400 compounds, 55% hits; AID 488928;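 active = drop in membrane potential signal beyond 5 SD of the control wells in both duplicate plates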;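 also: TRPC4 counter screen for TRPC6 hits run under conditions tuned for TRPC6 not TRPC4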
TRPC6 inh conf: confirmation of mouse TRPC6 inhibitors | inhibition, % at 10 µM | shares compounds with TRPC6 inh | 3,300 compounds, 43% hits | HEK293-TRPC6, membrane potential dye, ACh-evoked depolarization | AID 488960;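 active = fluorescence ratio falls more than 5 SD below the full-stimulation control mean, in both duplicate runs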;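 also: integrated fluorescence ratio of peak minus minimum over baseline after agonist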
TRPC6 act confirm: confirmation of mouse TRPC6 activators | shares compounds with TRPC6 inh | HEK293-TRPC6 membrane potential dye fluorescence, FDSS | activation, % at 10 µM | 2,800 compounds, 11% hits | AID 488961;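 active = ratio signal rise beyond 5 SD above unstimulated control wells' mean, seen in both duplicate runs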;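 also: plate controls were buffer EC0 wells for no effect and acetylcholine ECmax response for full effect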
* hit, by the source's call; i = inactive; / = no result shown; + = active, no number. Only some compounds are listed: those with a hit (about 2.3% of all), similar ones and a draw of the others.

SMILES	TRPC4 block	TRPC4 agonist	TRPC6 act	TRPC4 PAM	TRPC6 inh	HEK293 MPD ctr-2	HEK293 MPD ctr 2-2	TRPC4/MOR mod	TRPC4 ctr inh 2	TRPC6 inh conf	TRPC6 act confirm	others
CCCc1nc2c(ccc3ccccc32)cc1CC	i	i	i	i	i	/	/	/	/	/	/
COc1ccc(COC(=O)c2cccc(S(=O)(=O)N3CCN(C(C)=O)CC3)c2)cc1	i	i	i	i	i	/	/	/	/	/	/
COc1cccc(NC(=O)c2cc(-c3ccc(OC)cc3OC)nc3ccccc23)c1	i	i	i	i	-5.12*	+	73.0%*	-94.0%*	66.5%*	53.5%*	i
CCN(CC)CCNc1nc2c(c(=O)[nH]c(=O)n2C)n1CC(O)COc1ccc(Cl)cc1Cl (centres undefined)	i	i	i	i	-8.78*	-308.5%*	58.0%*	-56.0%*	35.0%*	41.5%*	i
O=C(Nc1cccc(NC(=O)c2ccc(Br)o2)n1)c1ccc(Br)o1	i	i	i	i	-6.32*	i	i	i	i	i	i
CC[N+](C)(CC)CCC/C(=N/O)C(O)(c1ccccc1)c1ccccc1	i	i	i	i	-8.46*	/	/	/	/	71.2%*	i	TRPC4 spec 2=i;TRPC4 spec=i;HEK293 MPD ctr 2-1=3.5%*;HEK293 MPD ctr-1=i
CN(C)c1cc[n+](CC(=O)Nc2ccc(Oc3ccccc3)cc2)cc1	i	i	i	i	-6.27*	i	i	-10.5%*	i	i	i
O=C(c1cccc([N+](=O)[O-])c1)N1CC2C3C=CC(C3)C2C1 (centres undefined)	i	i	i	i	i	/	/	/	/	/	/
c1csc(-c2nc(NCCCN3CCOCC3)c3ccccc3n2)c1	i	i	i	i	-7.19*	-179.5%*	i	-40.0%*	71.5%*	68.0%*	i
Cc1cccc(NS(=O)(=O)c2cc(C(=O)N3CCN(C)CC3)ccc2C)c1	i	i	i	i	i	/	/	/	/	/	/
COc1ccc(C2=NN(CC(=O)NCc3ccco3)C(=O)CC2)cc1	i	i	i	i	i	/	/	/	/	/	/
O=C(O)/C=C/c1ccc(S(=O)(=O)N2CCN(CCN3C(=O)C4C5C=CC(C5)C4C3=O)CC2)cc1 (centres undefined)	i	i	i	i	i	/	/	/	/	/	/
CN1CCC=C(C(=O)N2c3ccccc3Sc3ccc(Cl)cc32)C1	i	i	i	i	-5.36*	118.0%*	i	15.5%*	38.5%*	41.0%*	/
COc1cccc(NS(=O)(=O)c2ccc3[nH]cc(C(=O)NC4CC4)c(=O)c3c2)c1	i	i	14.3*	i	-8.87*	i	i	i	i	58.0%*	90.5%*
COc1cc2nc(N3CCNCC3)nc(N)c2cc1OC	i	i	i	i	-11.2*	-246.5%*	91.5%*	-38.0%*	53.0%*	64.0%*	i
Cc1nc(-c2ccccc2)sc1C(=O)O	i	i	i	i	i	/	/	/	/	/	/
CCOCCCNC(=O)CN1C(=O)COc2ccc(S(=O)(=O)N3CCOCC3)cc21	i	i	i	i	i	/	/	/	/	/	/
Cc1ccc(C(C2=C(O)CC(C)(C)CC2=O)C2C(=O)CC(C)(C)CC2=O)s1 (centres undefined)	i	i	i	i	i	/	/	/	/	/	/
O=C(Nc1ccccc1N1CCCC1)c1cc2ccccc2o1	i	i	i	i	i	/	/	/	/	/	/
COC(=O)C(C)(C)ONC(=O)Nc1ccccc1Cl	i	i	i	i	i	/	/	/	/	/	/
COc1ccc2oc(=O)c(C(=O)C[n+]3cccc(C)c3)cc2c1	i	i	i	i	-8.36*	/	/	/	/	i	i	TRPC4 spec 2=i;TRPC4 spec=-12.2%*;HEK293 MPD ctr 2-1=i;HEK293 MPD ctr-1=-137.0%*
COc1ccccc1Nc1nc(N)nc(CSC(=S)N2CCC(C)CC2)n1	i	i	i	i	-5.5*	i	i	i	i	77.5%*	/
O=C(c1ccccc1[N+](=O)[O-])N1CC2C3C=CC(C3)C2C1 (centres undefined)	i	i	i	i	-5.45*	i	i	i	i	i	i
O=C(NC1CCCCCC1)c1ccc(CS(=O)Cc2cccc(Cl)c2)o1 (centres undefined)	i	i	i	i	i	/	/	/	/	/	/
Cc1nc(NC(=O)c2ccc(Br)o2)ccc1Br	i	i	i	i	i	/	/	/	/	/	/
CC(=O)c1cccc(NC(=O)c2cc3nc(C)cc(C)n3n2)c1	i	i	i	i	-5.1*	i	i	i	i	i	i
CC1=CC(C)(C)N(C(=O)CNC2CCCCC2)c2cc(C)ccc21	i	i	i	i	-5.56*	125.5%*	i	35.5%*	57.5%*	50.5%*	i
N=c1c2c(n(Cc3cccc(Cl)c3)c3c1CCC3)CCCC2	i	i	i	i	i	/	/	/	/	/	/
N#CCOC(=O)[C@H](Cc1ccccc1)N1C(=O)c2ccccc2C1=O	i	i	i	i	-7.13*	/	/	/	/	i	i	TRPC4 spec 2=i;TRPC4 spec=-0.7%*;HEK293 MPD ctr 2-1=i;HEK293 MPD ctr-1=i

Source: PubChem BioAssay (Johns Hopkins Ion Channel Center)
